The record followed here is paper PMC6400523 (The Journal of General Physiology, 2019).

Some results are limits rather than exact numbers.

One assay deals with T1, rat ASCT2 (Rattus norvegicus, UniProt D3ZJ25).
T1 sequence (D3ZJ25 1-555): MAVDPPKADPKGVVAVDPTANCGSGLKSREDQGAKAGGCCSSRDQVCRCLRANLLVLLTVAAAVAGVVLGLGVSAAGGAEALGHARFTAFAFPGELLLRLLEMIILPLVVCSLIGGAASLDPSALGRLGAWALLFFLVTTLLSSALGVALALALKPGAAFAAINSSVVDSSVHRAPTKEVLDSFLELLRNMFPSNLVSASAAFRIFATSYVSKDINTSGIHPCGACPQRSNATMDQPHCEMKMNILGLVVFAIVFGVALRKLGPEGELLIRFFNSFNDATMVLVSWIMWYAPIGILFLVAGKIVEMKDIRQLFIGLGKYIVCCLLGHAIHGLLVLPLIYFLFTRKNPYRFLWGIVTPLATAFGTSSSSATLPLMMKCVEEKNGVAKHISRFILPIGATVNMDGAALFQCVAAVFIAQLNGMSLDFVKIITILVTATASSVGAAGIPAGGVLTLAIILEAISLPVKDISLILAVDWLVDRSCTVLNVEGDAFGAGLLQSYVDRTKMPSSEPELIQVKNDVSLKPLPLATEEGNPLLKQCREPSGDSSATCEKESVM
The class given is cell-based. The note with it: for Behaviour in anion current assay (inhibitor / substrate): rASCT2, direction of induced current. Put shortly:
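HEK293 cells cotransfected with rASCT2 and YFP cDNA; whole-cell recording 24–30 h later at 0 mV. External 140 mM NaCl, 2 mM MgCl2, 2 mM CaCl2, 10 mM HEPES pH 7.40; NaSCN pipette solution with 10 mM alanine. 1 mM L-alanine control; outward current = leak inhibition. Ki from Michaelis–Menten-like fit, including varied alanine; Imax from 1 mM response and Km. ≥4 repeats.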

The next assay concerns the target T2, hASCT2 (Homo sapiens, UniProt Q15758).
T2 sequence (Q15758 1-541): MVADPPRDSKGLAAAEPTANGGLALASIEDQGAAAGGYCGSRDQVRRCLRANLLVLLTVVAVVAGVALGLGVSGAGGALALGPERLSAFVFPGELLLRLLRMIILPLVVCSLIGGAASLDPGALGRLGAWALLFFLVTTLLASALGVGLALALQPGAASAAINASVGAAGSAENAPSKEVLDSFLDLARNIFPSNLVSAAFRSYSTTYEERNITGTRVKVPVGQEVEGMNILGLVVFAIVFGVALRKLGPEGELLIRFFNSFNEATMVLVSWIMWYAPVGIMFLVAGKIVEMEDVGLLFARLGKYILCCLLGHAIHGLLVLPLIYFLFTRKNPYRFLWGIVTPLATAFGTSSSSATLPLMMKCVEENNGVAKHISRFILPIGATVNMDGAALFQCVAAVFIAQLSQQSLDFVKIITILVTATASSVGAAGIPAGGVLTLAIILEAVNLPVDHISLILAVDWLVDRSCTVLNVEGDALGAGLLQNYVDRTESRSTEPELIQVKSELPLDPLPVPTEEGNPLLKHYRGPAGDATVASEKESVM
The assay can be described thus: Current recording in HEK293 cells expressing human ASCT2. The class given is cell-based.

Regarding “4-fluorobenzene sulfonamide [Compound 9b]”, the “Imax, maximum current at saturating concentration” value at rat ASCT2 (rASCT2, compared with current induced by 1 mM alanine) is given as “highest outward current”.
On to `NC[C@H](N)C(=O)O` [Compound 1, L-2,3-diaminopropionic acid], for which, at rat ASCT2, the “Behaviour in anion current assay (inhibitor / substrate)” value was “properties of a transported substrate”.
In the case of `CS(N)(=O)=O` [Compound 2b, methanesulfonamide], the “Behaviour in anion current assay (inhibitor / substrate)” value on rat ASCT2 is on record as “borderline substrate-like properties”.
As for `C[C@H](N)C(=O)O` [alanine, L-alanine], the “Current for saturating alanine in hASCT2” value at hASCT2 is under 20 pA.
